Test system in one data set: not listed separately
The data set is described as follows: Cytotoxicity against human HeLa cells assessed as reduction in cell viability by MTT assay. In kind it is toxicity, cell-based.
Details: not given; call rule not given here
The method in brief:
(§1)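 MTT viability on HeLa or VeroE6 cells, run in parallel with the antiviral assays. CC50 from variable-slope sigmoidal dose–response regression.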
In general terms: Formazan colour is commonly taken as a measure of viable cells.
For orientation: CC50 means the concentration at which the toxic effect on the cells reaches its halfway point. With `CC(C)(C)C(=O)Nc1nc(C(F)(F)F)c(-c2csc(Nc3ccc(O)c(C(=O)O)c3)n2)s1`, the 50% cytotoxic concentration (CC50) is more than 50 µM.

Test system in the next data set: not listed separately
The data set is described as follows: Cytotoxicity against african green monkey Vero E6 cells assessed as reduction in cell viability by MTT assay. The settings on record: chlorocebus sabaeus, Vero E6 cells (Vero C1008). Type of data set: toxicity, cell-based. The method, boiled down: as §1
As to `CC(C)(C)C(=O)Nc1nc(C(F)(F)F)c(-c2csc(Nc3ccc(O)c(C(=O)O)c3)n2)s1`, the CC50 was more than 50 µM.

In a further data set the test system is Bacillus subtilis. The data set is described as follows: Antibacterial activity against Bacillus subtilis ATCC 6633 assessed as reduction in microbial growth measured after 18 hrs by CLSI based broth microdilution method.
Details: not given
In kind it is functional. The method, boiled down:
(§2)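 MIC by CLSI broth microdilution in Mueller–Hinton medium, triplicate. Inoculum 5 × 10^4 CFU per well. Compounds taken up in DMSO (50 mg mL−1 stock) and diluted in medium. Read after 18 h at 35 ± 2 °C.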
(Broth dilution looks for growth in wells or tubes with falling amounts of substance.)
For orientation: MIC means the lowest concentration that inhibits growth of the organism. On to `CC(C)(C)C(=O)Nc1nc(C(F)(F)F)c(-c2csc(Nc3ccc(O)c(C(=O)O)c3)n2)s1`, for which the MIC came out at 32 µg/mL.

The subject of another data set is Bacillus subtilis. The data set is described as follows: Bactericidal activity against Bacillus subtilis ATCC 6633 assessed as reduction in microbial growth measured after 18 hrs by CLSI based broth microdilution method.
Details: not given
In kind it is functional. The method, boiled down: (§3)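 MBC by CLSI broth microdilution in Mueller–Hinton medium, triplicate. Inoculum 5 × 10^4 CFU per well. Read after 18 h at 35 ± 2 °C.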
In general, MBC refers to the lowest tested concentration that kills the bacteria rather than only halting them. Consider `CC(C)(C)C(=O)Nc1nc(C(F)(F)F)c(-c2csc(Nc3ccc(O)c(C(=O)O)c3)n2)s1`, for which the MBC is more than 32 µg/mL.

The next data set has as its system Enterococcus faecalis. The data set is described as follows: Antibacterial activity against Enterococcus faecalis ATCC 29212 assessed as reduction in microbial growth measured after 18 hrs by CLSI based broth microdilution method. Type of data set: functional.
Details: not given
The method in brief: as §2
Regarding `CC(C)(C)C(=O)Nc1nc(C(F)(F)F)c(-c2csc(Nc3ccc(O)c(C(=O)O)c3)n2)s1`, the MIC was more than 32 µg/mL.

The subject of another data set is Streptococcus pyogenes. The data set is described as follows: Antibacterial activity against Streptococcus pyogenes ATCC 12344 assessed as reduction in microbial growth measured after 18 hrs by CLSI based broth microdilution method. Type of data set: functional.
Details: not given
The method in brief:
as §2
Turning to `CC(C)(C)C(=O)Nc1nc(C(F)(F)F)c(-c2csc(Nc3ccc(O)c(C(=O)O)c3)n2)s1`, the MIC stood at 16 µg/mL.

A further data set has as its system Streptococcus pyogenes. The data set is described as follows: Bactericidal activity against Streptococcus pyogenes ATCC 12344 assessed as reduction in microbial growth measured after 18 hrs by CLSI based broth microdilution method. In kind it is functional.
Details: not given
The method in brief:
as §3
On to `CC(C)(C)C(=O)Nc1nc(C(F)(F)F)c(-c2csc(Nc3ccc(O)c(C(=O)O)c3)n2)s1`, for which the MBC was more than 32 µg/mL.

Another data set relates to Staphylococcus aureus. The data set is described as follows: Antibacterial activity against Staphylococcus aureus ATCC 25923 assessed as reduction in microbial growth measured after 18 hrs by CLSI based broth microdilution method. Type of data set: functional.
Details: not given
The method in brief: as §2
With `CC(C)(C)C(=O)Nc1nc(C(F)(F)F)c(-c2csc(Nc3ccc(O)c(C(=O)O)c3)n2)s1`, the MIC is more than 32 µg/mL.

The next data set has as its system Escherichia coli. The data set is described as follows: Synergistic antibacterial activity against Escherichia coli CCUGT incubated for 18 to 24 hrs in presence of colistin by broth microdilution method. Type of data set: functional. The settings on record: time 18-24 hrs.
For the compound `CC(C)(C)C(=O)Nc1nc(C(F)(F)F)c(-c2csc(Nc3ccc(O)c(C(=O)O)c3)n2)s1`, the MAC is more than 64 µg/mL.

The subject of the next data set is Klebsiella pneumoniae. The data set is described as follows: Synergistic antibacterial activity against Klebsiella pneumoniae ATCC 13833 incubated for 18 to 24 hrs in presence of colistin by broth microdilution method. Type of data set: functional. The settings on record: time 18-24 hrs.
`CC(C)(C)C(=O)Nc1nc(C(F)(F)F)c(-c2csc(Nc3ccc(O)c(C(=O)O)c3)n2)s1`: the MAC is more than 64 µg/mL.

The subject of another data set is Acinetobacter baumannii. The data set is described as follows: Synergistic antibacterial activity against Acinetobacter baumannii ATCC 17978 incubated for 18 to 24 hrs in presence of colistin by broth microdilution method. In kind it is functional. The settings on record: time 18-24 hrs.
As for `CC(C)(C)C(=O)Nc1nc(C(F)(F)F)c(-c2csc(Nc3ccc(O)c(C(=O)O)c3)n2)s1`, the MAC is more than 64 µg/mL.

A further data set concerns Pseudomonas aeruginosa. The data set is described as follows: Synergistic antibacterial activity against Pseudomonas aeruginosa ATCC 27853 incubated for 18 to 24 hrs in presence of colistin by broth microdilution method. In kind it is functional. The conditions noted are these: time 18-24 hrs.
As for `CC(C)(C)C(=O)Nc1nc(C(F)(F)F)c(-c2csc(Nc3ccc(O)c(C(=O)O)c3)n2)s1`, the MAC was more than 64 µg/mL.

The subject of a further data set is Zika virus.
Assay: not given
The conditions noted are these: vero e6.
For orientation: IC50 means the point on the concentration scale where inhibition reaches its midpoint. Take `CC(C)(C)C(=O)Nc1nc(C(F)(F)F)c(-c2csc(Nc3ccc(O)c(C(=O)O)c3)n2)s1`: the IC50 result is “Not Active”.

For another data set, the system named is rhinovirus A16. The data set is described as follows: microbe, parasite or virus in culture. The conditions noted are these: Rhinovirus A, HeLa, 48 h.
In turn, `CC(C)(C)C(=O)Nc1nc(C(F)(F)F)c(-c2csc(Nc3ccc(O)c(C(=O)O)c3)n2)s1` showed an IC50 of 9.77 µM.

The subject of a further data set is enterovirus D68. The data set is described as follows: microbe, parasite or virus in culture. The conditions noted are these: Enterovirus D, HeLa, 48 h.
Turning to `CC(C)(C)C(=O)Nc1nc(C(F)(F)F)c(-c2csc(Nc3ccc(O)c(C(=O)O)c3)n2)s1`, the IC50 was 10 µM.

The values above are taken from ChEMBL document CHEMBL5532695, “4-Trifluoromethyl bithiazoles as broad-spectrum antimicrobial agents for virus-related bacterial infections or co-infections” (RSC Med Chem, 2024).
